From ChEMBL document CHEMBL1124920, “cis-diamineplatinum (II) complexes containing phosphono carboxylate ligands as antitumor agents” (J Med Chem, 1990)

Columns and labels:
L1210 [1] = experiment: Antitumor activity (ip) against CDF1 mice bearing Leukemia L1210 cells in 6 mice; type: functional, organism-based; details: Mus musculus
Summary of the method: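 Female CDF1 mice (16-22 g) inoculated ip with 1 × 10^6 L1210 cells in 0.5 mL […] on day 0. Compound given day 1 in 0.5 mL water, six mice per dose. Vehicle controls and cisplatin 8 mg/kg positive controls included. Run to 3× control MST, survivors scored as dying then. Read-out %ILS of MST; >25% active, maximum 200%.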

L1210 [2] = experiment: Optimal dose of the compound measured in mg/kg against CDF1 mice bearing L1210 leukemia cells.; type: functional, organism-based; details: Mus musculus
Summary of the method: (§1)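 Female CDF1 mice (16-22 g) received 1 × 10^6 L1210 cells ip in 0.5 mL […] on day 0. Test compound was given in 0.5 mL water on day 1, with six mice per dose. The study ended at 3× the control mean survival time (MST), and survivors were scored as dying that day. ILS is the % increase in MST over controls; >25% counts as active, and the maximum possible is 200%.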

L1210 [3] = experiment: Antitumor activity (ip) against CDF1 mice bearing Leukemia L1210 cells; type: functional, organism-based; details: Mus musculus; summary of the method: as §1
Mus musculus [4] = species: Mus musculus; experiment: Optimal dose in Sarcoma inoculated CFW mice.; type: functional, organism-based
Summary of the method: (§2)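 Female CFW mice (18-25 g) were implanted ip with 2 × 10^6 Sarcoma 180 ascites cells on day 0. Compound was given ip in 0.5 mL water on day 1, with six mice per dose. The run lasted twice the control MST, and survivors were counted as dying then. Activity is % ILS of MST; >50% counts as active, and the maximum is 100%.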

Mus musculus [5] = experiment: Antitumor activity against CFW mice bearing Sarcoma 180 ascites (S180a) following i.p. administration.; type: functional, organism-based; summary of the method: as §2
Mus musculus [6] = experiment: Number of surviving CFW mice bearing Sarcoma 180 ascites (S180a) (6 mice treated i.p.); type: functional, organism-based
Summary of the method: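 Female CFW mice (18-25 g) implanted ip with 2 × 10^6 S180 ascites cells on day 0. Compound given ip in 0.5 mL water on day 1, adjusted to pH 7, six mice per dose. Vehicle and cisplatin control groups included. Run to twice control MST, survivors counted as dying that day. Read-out %ILS of MST; >50% active, maximum 100%.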

M5076 [7] = experiment: Optimum dose measured in mg/kg; type: functional, organism-based
M5076 [8] = experiment: Antitumor activity of the best % ILS of platinum-phospono carboxylate complex against subcutaneously implanted M5076 reticulum cell sarcoma; type: functional
Summary of the method: (§3)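 BDF1 mice of either sex (6-10 weeks) were implanted sc on day 0 with ~25 mg M5076 tumor fragments. Dosing was iv on days 5, 9, 13 and 17, with doses given per injection, in groups of eight. Study ended on day 75. Read-outs were % ILS of MST and T-C, the difference in median days for tumors to reach 1 g. Active means ILS ≥25% or T-C >13 days.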

M5076 [9] = experiment: Relative median time for tumors to reach 1 g in drug-treated groups and the control group (T-C in days); type: functional; summary of the method: as §3

Sequence	Survivors (L1210 [1])	DOSE (L1210 [2])	ILS (L1210 [3])	DOSE (Mus musculus [4])	ILS (Mus musculus [5])	Survivors (Mus musculus [6])	DOSE (M5076 [7])	ILS (M5076 [8])	T-C (M5076 [9])
CARBOPLATIN	0	80 mg/kg	90%	120 mg/kg	95%	4			
CISPLATIN	0	8 mg/kg	87%	8 mg/kg	81%	3	5	28%	25
